Here are results for ten compounds from ChEMBL document CHEMBL1125624, “Identification and exploitation of the sigma-opiate pharmacophore” (J Med Chem, 1991).

Broadly, the Ki is the dissociation constant of the complex between target and ligand, obtained from inhibition or displacement.

The assay deals with Sigma non-opioid intracellular receptor 1 (Rattus norvegicus, UniProt Q9R0C9). As to the kind of experiment: Binding affinity towards sigma opioid receptor was determined in rat cerebral homogenate using [3H]haloperidol as radioligand. The method in brief:
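Male Sprague-Dawley rat cerebellum was homogenized in 50 mM Tris-HCl pH 7.7 and spun at 39000g for 15 min, three times in all. At least nine competitor concentrations were run with 1 nM [3H]haloperidol plus 25 nM spiperone (to block D2) on 3 mg wet-weight tissue for 90 min. Nonspecific binding was taken with 10 µM DTG. GF/C filtration, scintillation counting; Ki ± SEM, minimum three determinations.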

Sigma non-opioid intracellular receptor 1, sequence (Q9R0C9 whole entry): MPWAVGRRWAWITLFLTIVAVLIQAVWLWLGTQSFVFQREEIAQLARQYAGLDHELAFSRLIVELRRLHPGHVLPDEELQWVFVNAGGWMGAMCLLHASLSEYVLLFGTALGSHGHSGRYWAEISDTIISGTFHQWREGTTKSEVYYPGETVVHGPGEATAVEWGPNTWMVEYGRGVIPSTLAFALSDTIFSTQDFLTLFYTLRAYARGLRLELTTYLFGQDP

In the case of `CC(Cc1ccccc1)NCCCCc1ccccc1` (racemic), the inhibition constant (Ki) came out at 0.0039 µM.
Consider `C[C@H](Cc1ccccc1)NCCCc1ccccc1`, for which affinity was put at a Ki of 0.014 µM.
As to `C[C@@H](Cc1ccccc1)N(C)CCc1ccccc1`, the affinity corresponds to a Ki of 0.016 µM.
`C[C@H](Cc1ccccc1)NCc1ccccc1` [N-BENZYLAMPHETAMINE] showed an inhibitory constant (Ki) of 0.103 µM.
Turning to `C[C@H](Cc1ccccc1)NCCOc1ccccc1`, the affinity, expressed as Ki, was 0.032 µM.
In turn, `CC(N)Cc1ccccc1` (racemic) [AMPHETAMINE] showed a Ki greater than 50 µM.
The compound `C[C@H](Cc1ccccc1)NCC1CC1` had a Ki of 0.664 µM.
As to `C[C@@H](Cc1ccccc1)NCCc1ccccc1`, affinity was put at a Ki of 0.0048 µM.
In the case of `C[C@H](Cc1ccccc1)NCCc1ccccc1` it was 0.046 µM.
Consider `C[C@H](Cc1ccccc1)NCCC(=O)c1ccccc1`, for which the Ki stood at 0.073 µM.
